Assay outcomes (PubChem BioAssay)
DAGLB inhibitor = DAGLB lipase inhibitors, primary screen, biochemical, fluorescence, HTS; 0.059% of 340,000 active; inhibition, % at 5.17 µM; AID 504411, 2011; HEK293T DAGLB membrane lysate, EnzChek fluorogenic substrate; Diacylglycerol lipase-beta (Homo sapiens), Q8NCG7; in the data active = inhibition above about 34%
PRMT1 inh = PRMT1 methyltransferase inhibitors, primary screen, biochemical, fluorescence polarization. inhibition, % at 2.79 µM. Protein arginine N-methyltransferase 1 (Homo sapiens), Q99873. AID 652257, 2013. recombinant PRMT1, activity-based probe fluorescence polarization. 1.3% of 370,000 active;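 active = inhibition above about 21% made by adding two undisclosed values, limit read from the data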
Target sequence (Q99873 whole entry, looked up): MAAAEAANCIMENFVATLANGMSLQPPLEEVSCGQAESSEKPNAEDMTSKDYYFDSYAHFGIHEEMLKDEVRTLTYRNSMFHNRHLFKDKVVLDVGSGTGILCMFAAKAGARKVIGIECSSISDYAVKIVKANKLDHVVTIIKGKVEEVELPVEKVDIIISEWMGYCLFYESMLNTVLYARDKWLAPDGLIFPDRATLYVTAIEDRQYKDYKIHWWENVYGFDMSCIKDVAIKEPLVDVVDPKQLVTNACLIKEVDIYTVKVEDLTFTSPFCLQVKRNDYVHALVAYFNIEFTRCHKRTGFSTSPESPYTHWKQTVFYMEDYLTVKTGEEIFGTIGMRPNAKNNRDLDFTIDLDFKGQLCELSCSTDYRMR
HTRA1 inh = HTRA1 serine protease inhibitors, primary screen, biochemical, fluorescence polarization, HTS. Q92743. recombinant HTRA1, FP-rhodamine activity-based probe. inhibition, % at 5.96 µM. 0.5% of 340,000 active; in the data active = inhibition above about 36%
LEDGF integ inh = blockers of LEDGF/p75-dependent integrase strand transfer – biochemical, TR-FRET, high throughput, primary screen; HIV-1 integrase (with human LEDGF/p75); TR-FRET IN-LEDGF/p75 DNA integration, Eu/Cy5; inhibition, % at 3.7 µM; 0.64% of 370,000 active; AID 743269, 2014;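 active = inhibition above the screen-wide mean plus 3 SD, cut at about 13% in these data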;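 also: signal is the Cy5 over europium emission ratio at 671 and 618 nm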
rCAG RNA binder = binders of r(CAG) RNA repeats, primary screen, biochemical, fluorescence; r(CAG) RNA repeat, TO-PRO-1 dye displacement fluorescence; inhibition, % at 3 µM; 1.3% of 370,000 active;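 active = inhibition above the plate cutoff, the mean of all test compounds on that plate plus 3 SD, cut at about 35% in these data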;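 also: higher means more dye released from RNA so lower well fluorescence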
mABHD4 FP = ABHD4 inhibitors, primary screen, biochemical, fluorescence polarization, mouse; (Lyso)-N-acylphosphatidylethanolamine lipase (Mus musculus), Q8VD66; 0.54% of 370,000 active; purified mABHD4, FP-Rh probe fluorescence polarization; inhibition, % at 8.92 µM;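 active = inhibition exceeding the mean over every tested compound plus 3 SD, cut at about 30% in these data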
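assay system = mABHD4 protein | compound dosing = single nominal dose of 8.92 µM, 0.89% DMSO final | read-out basis = percent inhibition of probe binding, normalized to plate controls | schedule = Enzyme–compound pre-incubation 45 min, then probe 60 min, both 25 °C | detection = fluorescence polarization, excitation 525 nm, emission 598 nm, BODIPY TMR filters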
DAGLB confirm = DAGLB lipase inhibitors, retest, confirmation, biochemical, fluorescence, HEK293T membranes; inhibition, % at 5.17 µM; AID 504445, 2011; HEK293T DAGLB membrane lysate, EnzChek fluorogenic substrate; 73% of 190 active; shares compounds with DAGLB inhibitor;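 active = mean inhibition over triplicate wells above a set limit taken from the primary lipase screen, cut at about 34% in these data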
HTRA1 inh conf = HTRA1 protease inhibitors, retest, confirmation, biochemical, fluorescence polarization; shares compounds with HTRA1 inh; recombinant HTRA1, FP-rhodamine activity-based probe; inhibition, % at 5.96 µM; 66% of 1,600 active;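 active = mean inhibition over three repeats above a set limit taken from the earlier primary screen, cut at about 37% in these data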;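 also: inhibitors block probe binding so polarization drops and inhibition rises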
rCAG bind conf = small molecules binding CAG repeat RNA – biochemical, fluorescence, confirmation | shares compounds with rCAG RNA binder | r(CAG) RNA repeat, TO-PRO-1 dye displacement fluorescence | AID 652065, 2013 | inhibition, % at 3 µM | 70% of 4,300 active;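 active = inhibition above a per-plate cutoff, the mean inhibition of sample wells plus 3 SD, cut at about 35% in these data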;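 also: loss of TO-PRO-1 fluorescence as compound displaces dye from 1x1 AA loop RNA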
dCAG dye counter = displacement of TO-PRO-1 from CAG DNA duplex, counter-screen for rCAG RNA repeat binder project, biochemical, fluorescence, TO-PRO-1 dye, d(CAG) DNA oligo | shares compounds with rCAG RNA binder | d(CAG) DNA oligo TO-PRO-1 dye displacement | inhibition, % at 3 µM | 94% of 4,300 active;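 active = inhibition above its plate's cutoff, the mean test-well inhibition plus 3 SD, cut at about 4.8% in these data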;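 also: hits displace the dye from DNA and so lower well fluorescence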
dCAG dye DR = inhibitors of DNA CAG/GTC TO-PRO-1 complex, dose response, counter-screen for rCAG RNA repeat binder project, biochemical, fluorescence, TO-PRO-1 dye. shares compounds with rCAG RNA binder. AID 686960, 2013. 20% of 250 active. IC50, µM. DNA CAG/GTC duplex TO-PRO-1 dye displacement fluorescence; in the data active = IC50 below about 10 µM
PRMT1 inh conf = PRMT1 methyltransferase inhibitors, confirmation, biochemical, fluorescence polarization, triplicate. shares compounds with PRMT1 inh. AID 687036, 2013. inhibition, % at 2.79 µM. recombinant His-PRMT1, activity-based probe fluorescence polarization. 42% of 3,300 active;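 active = mean inhibition across replicates above the hit cutoff derived for the earlier primary screen, cut at about 22% in these data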
ABHD4 confirm = ABHD4 inhibitors, retest, confirmation, biochemical, fluorescence polarization, mouse | shares compounds with mABHD4 FP | inhibition, % at 8.92 µM | 55% of 1,800 active | AID 720658, 2013 | purified mABHD4, FP-Rh probe fluorescence polarization;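 active = mean inhibition across replicates above the hit cutoff set in the primary screen, cut at about 30% in these data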
A number is an active result; . = inactive; / = no result given. Shown are actives, neighbours in structure and some others; about 3.2% of the full set was active somewhere.

SMILES | DAGLB inhibitor | PRMT1 inh | HTRA1 inh | LEDGF integ inh | rCAG RNA binder | mABHD4 FP | DAGLB confirm | HTRA1 inh conf | rCAG bind conf | dCAG dye counter | ABHD4 confirm | others
CCn1nc([N+](=O)[O-])c(C(C#N)c2nc3cc(C(F)(F)F)ccc3s2)c(Cl)c1=O (stereo unspecified) | 60 | 28 | 79 | . | 94 | 85 | 106 | 76 | 87 | 60 | 101 | PRMT1 inh conf=31
C(=Cc1c[nH]c2ccccc12)c1ccc2ccccc2n1 | . | . | . | . | . | . | / | / | / | / | /
Cc1cc(C(=O)c2ccccc2)cc(C)c1O | . | . | . | . | . | . | / | / | / | / | /
O=C(NN1C(=O)/C(=C/c2ccc(O)c([N+](=O)[O-])c2)SC1=S)c1ccccc1Cl | 45 | 28 | . | . | 39 | 49 | 42 | / | . | 5.5 | 37 | PRMT1 inh conf=.
Nc1ccc(N=Nc2ccccc2)c2cccnc12 | 37 | . | 43 | . | . | 30 | 42 | 44 | / | / | 55
N#C/C(N=Nc1ccccc1O)=N\Nc1ccccc1O | 41 | . | 68 | . | 57 | 67 | 83 | 71 | 74 | 29 | 110
CN(c1ccccc1)c1ccc(/C=C(/CCC(=O)O)c2nc3ccccc3s2)cc1[N+](=O)[O-] | 35 | . | . | . | 77 | 46 | 50 | / | 82 | 43 | 56
Nc1cc2c(cc1[N+](=O)[O-])-c1ccccc1C2=NO | 35 | . | . | . | 44 | 49 | . | / | . | 24 | .
O=S(=O)(O)c1cccc(N=Nc2c(O)ccc3ccccc23)c1 | 37 | . | . | . | 38 | . | 37 | / | 36 | 9.7 | /
S=c1[nH]nc(-c2cc(-c3ccccc3)n[nH]2)n1/N=C/c1ccc(Cl)c(Cl)c1 | . | . | . | . | . | . | / | / | / | / | /
O=[N+]([O-])c1ccc(-c2ccc(/C=N/O)o2)cc1 | / | . | / | . | . | . | / | / | / | / | /
Nc1cccc2c(O)cccc12 | . | . | 39.5 | . | . | 42.3 | / | . | / | / | 50.8
COc1ccc(C(=O)NNC(=O)c2ccccc2[N+](=O)[O-])cc1Br | . | . | . | . | . | . | / | / | / | / | /
CN(Cc1ccccc1)C(=O)COc1ccc2ccccc2c1 | / | . | / | . | . | . | / | / | / | / | /
